Assay outcomes deposited in PubChem by Broad Institute.
Compounds with a hit are over-represented: about 2% of the library has one in this group of screens.
XiGFP reactiv: activators of inactive X chromosome reactivation, primary screen, imaging, XiGFP fibroblasts, GFP high-content imaging, set 2 | XiGFP mouse fibroblasts, % GFP-positive cells imaging, 3 d; cells co-treated with 5-aza-dC sensitizer; scaled so ellipticine positive control = 100% | activation, % at 7.58 µM | actives 0.055% (n = 360,000);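 active = mean normalized replicate activation at least 10% and every replicate at or above 10%; inconclusive = only one of the two criteria met; inactive = mean below 10% and not all replicates reach 10%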;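 also: 0% = median of on-plate neutral control wells and 100% = ellipticine 6 µM median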
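System: SV40-immortalized XiGFP fibroblast cells, line 68-5-11 / Incubation: 3-day compound exposure, then 15 min fixation at room temperature / Compound: single concentration per compound, delivered by pin transfer / Buffer or medium: DMEM plus 5-aza-dC sensitizer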
E-selectin induc: E-selectin induction in HUVECs, primary screen, imaging, HUVEC, immunofluorescence imaging, single point; activation, % at 7.58 µM; AID 686992, 2013; normalized: neutral wells 0, TNF-alpha wells 100; P16581; actives 0.37% (n = 260,000);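 active = mean E-selectin-positive cell signal at least 10% of the positive control, reached in at least 60% of replicates, without over 20% cell loss; inconclusive = no rule given, readout overlaps actives, possibly toxicity-flagged; inactive = the rest, including those meeting only one limit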
Target sequence (P16581 whole entry, looked up): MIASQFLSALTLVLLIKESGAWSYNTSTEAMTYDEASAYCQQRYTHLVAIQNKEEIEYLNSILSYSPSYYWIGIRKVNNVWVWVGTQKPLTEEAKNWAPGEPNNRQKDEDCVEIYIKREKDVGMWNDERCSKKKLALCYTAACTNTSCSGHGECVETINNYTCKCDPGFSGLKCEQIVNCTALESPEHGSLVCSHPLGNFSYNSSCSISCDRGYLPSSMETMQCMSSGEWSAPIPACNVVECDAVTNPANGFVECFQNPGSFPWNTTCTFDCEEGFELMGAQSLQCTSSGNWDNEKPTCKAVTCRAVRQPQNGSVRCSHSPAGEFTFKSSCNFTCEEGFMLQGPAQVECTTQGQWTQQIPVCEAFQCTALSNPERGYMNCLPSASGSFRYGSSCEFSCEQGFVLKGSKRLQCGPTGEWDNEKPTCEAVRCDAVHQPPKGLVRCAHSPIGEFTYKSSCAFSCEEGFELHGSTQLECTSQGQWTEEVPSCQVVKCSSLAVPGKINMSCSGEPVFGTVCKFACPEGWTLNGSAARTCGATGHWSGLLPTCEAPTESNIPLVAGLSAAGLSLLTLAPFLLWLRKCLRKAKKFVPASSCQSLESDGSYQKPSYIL
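Read-out: % PE-positive cells | Test system: HUVEC | Doses: One compound dose added by pin transfer | Buffer or medium: EGM-2 over gelatin coat | Signal: Immunofluorescence imaging | Benchmarks: TNF-alpha, DMSO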
S100A4 inh HTS: inhibitors of S100A4-myosin IIA peptide binding, primary screen, biochemical, fluorescence polarization, TAMRA-MyoIIA peptide. AID 652163, 2013. actives 0.14% (n = 360,000). inhibition, % at 10.7 µM;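 active = mean inhibition of at least 70% across replicates, with every replicate also reaching that level; inconclusive = mean inhibition reaches 70% but some replicates fall short; inactive = mean inhibition below 70%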
Target sequence (P26447 whole entry, looked up): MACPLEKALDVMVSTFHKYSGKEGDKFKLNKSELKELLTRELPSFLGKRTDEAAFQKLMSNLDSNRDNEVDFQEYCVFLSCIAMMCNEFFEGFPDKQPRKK
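Material: S100A4 monomer protein | Medium: HEPES pH 7.2 with CaCl2, KCl, NaCl, DTT, Triton | Reagent: Labelled myosin peptide probe, 5 nM | Doses: One dose per compound | Times: 5 min incubation before reading | Benchmarks: Neutral control DMSO, positive control TFP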
DENV2 CPE rescue: inhibitors of DENV2 cytopathic effect, primary screen, cell-based, plate reader, single concentration; actives 1.7% (n = 350,000); DENV2-infected cells, cytopathic effect rescue; AID 651640, 2012; CPE inhibition, % at 9.99 µM; in the data active = CPE inhibition above about 20%, passing the limit was not always enough; inconclusive = no clear call, values can overlap the other calls; tested in BHK-21 cells;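 also: 0% = median of neutral control wells and 100% = median of positive control wells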
Active calls of the source: *; ? = inconclusive; . = not tested or not shown; ! = a repeat was not active.

SMILES | XiGFP reactiv | E-selectin induc | S100A4 inh HTS | DENV2 CPE rescue
O=C(CSc1cnc2ccccc2n1)c1ccc(F)cc1 | 0.2 | . | -2.3 | 32.6*
CN1C(=O)c2cc(NC(=O)c3cccc(F)c3)ccc2OC[C@H]2O[C@@H](CC(=O)NCC3CC3)CC[C@H]21 | 0.0 | -0.2 | 22.1 | 20.6*
CCC1(c2ccc(OC)cc2)NC(=O)N(CC(=O)N2CCc3ccccc32)C1=O (stereo not drawn) | 0.3 | 5.0 | 7.6 | -2.4
CO[C@H]1CN(C)C(=O)c2cc(NS(=O)(=O)CC(F)(F)F)ccc2OC[C@H](C)N(Cc2cccnc2)C[C@@H]1C | 0.2 | -0.3 | -5.7 | 37.1*
O=c1[nH]c(=O)n2c(c1-c1ccccc1)OC(CBr)C2 (stereo not drawn) | 0.0 | . | -34.8 | 75.0*
C[C@H]1CCCCO[C@H](CN(C)C(=O)Nc2ccc(C(F)(F)F)cc2)[C@@H](C)CN([C@@H](C)CO)C(=O)c2cc(NS(=O)(=O)c3ccccc3)ccc2O1 | 0.0 | 0.5 | 86.4* | 18.0
CCC(=O)N(CC)C[C@@H]1[C@@H](c2ccccc2)[C@H](CO)N1C(C)=O | 0.1 | 10.0 | -13.6 | 20.4*
CC(C)N1CCc2c(sc(NC(=O)c3ccc4ccccc4c3)c2C(N)=O)C1 | 99.2* | 3.1 | 1.1 | -3.1
O=C(NC1CCCc2c1cnn2-c1ccccc1F)c1ccccn1 (stereo not drawn) | 0.0 | . | -3.9 | -0.6
O=C(CNC(=O)Cc1ccccc1)N=Nc1c(O)[nH]c2ccccc12 | 0.1 | . | -1.6 | -4.0
COC(=O)[C@@]1(Cc2ccccc2)[C@H]2C(=O)N(Cc3ccccc3)C(=O)[C@H]2[C@H]2CN=C(SCc3ccc(Cl)cc3)N21 | 0.2 | -2.1 | 1.2 | 84.5*
Cc1ccc(S(=O)(=O)N(CC(=O)NCc2ccccc2Cl)C(=O)N2CCN(C)CC2)cc1 | 0.0 | -0.1 | -2.9 | -4.0
Cc1noc(C)c1NC(=O)N(C)C[C@@H]1OCCCC[C@@H](C)Oc2ccc(NC(=O)Nc3cccc4ccccc34)cc2C(=O)N([C@@H](C)CO)C[C@H]1C | -0.9 | 0.1 | . | 14.1
O=C1c2ccccc2C(c2nnnn2Cc2ccccc2)N1Cc1cccc(F)c1 (stereo not drawn) | 0.1 | 4.5 | 0.9 | 4.4
CSCCC1NC(=O)N(CC(=O)Nc2ccc(Cl)c(S(=O)(=O)N3CCOCC3)c2)C1=O (stereo not drawn) | 0.0 | . | 3.3 | 1.9
Cc1ccc(C(=O)COC(=O)C2CC3CCCC(C2)C3=O)cc1[N+](=O)[O-] (stereo not drawn) | 0.2 | -0.2 | 140.4* | 13.2
O=C(O)C[C@@H]1C[C@@H]2c3cc(NC(=O)c4cccnc4)ccc3O[C@@H]2[C@@H](CO)O1 | 0.1 | 0.0 | 21.7 | -12.3
CCC(C)Sc1cccc(-c2nc3ccc(C)cn3c2NC2CCCCC2)c1 (stereo not drawn) | 0.0 | -0.1 | -7.7 | 60.4*!
CC(C)Cc1nc2ccccc2[nH]1 | 0.0 | -0.3 | -2.8 | 4.2
Cc1nc(-c2ccc(S(=O)(=O)N3CCN(c4ccccc4)CC3)cc2)co1 | 0.0 | . | -5.9 | -6.7
COc1ccccc1-c1ccccc1[C@H]1[C@@H](CO)N(C(=O)C2CCC2)[C@H]1C#N | 0.1 | -0.1 | 6.2 | -5.0
COc1ccc(-c2nc(N)nc(C)c2-c2ccc(Cl)cc2)c(O)c1 | 0.4 | 59.3* | -3.4 | -0.5
O=S(=O)(Nc1ccccc1)C1CCCCC1 | -0.1 | -0.6 | -1.1 | -8.0
Cc1nc(C(F)(F)F)ccc1C(=O)N1CCC1(C)C(=O)NS(=O)(=O)c1ccc(C#N)cc1 (stereo not drawn) | 0.0 | 0.3 | -1.9 | 30.8*
CN(C)C(=O)c1ccc(-c2ccc([C@@H]3[C@@H](CO)N(C(=O)C4CCCC4)[C@H]3C#N)cc2)cc1 | 0.0 | -0.3 | 0.6 | 29.0*
SMILES | XiGFP reactiv | E-selectin induc | S100A4 inh HTS | DENV2 CPE rescue
N#C[C@@H]1[C@H](c2ccccc2C2=CCCC2)[C@H](CO)N1C(=O)C1CCC1 | 0.1 | 0.1 | 5.2 | -6.0
Cc1cccc(NC(=O)CNC(=O)c2sc3ccccc3c2Cl)n1 | -0.1 | . | -3.0 | 6.8
Cc1nonc1NC(=O)CSc1nc2c(C)cccc2cc1C#N | 64.9* | . | . | .
O=[N+]([O-])c1ccc(NCCN2CCOCC2)c([N+](=O)[O-])c1 | 0.3 | . | 6.5 | -0.6
COc1ccc(NC(=O)Nc2cccc3c2O[C@@H](CN(C)C(=O)NC(C)C)[C@@H](C)CN([C@@H](C)CO)C3=O)cc1 | 1.2 | 5.8 | -8.5 | 38.5*
CCCN(C)C[C@@H]1OCCCC[C@H](C)Oc2ccc(NC(=O)Cc3ccccc3)cc2C(=O)N([C@@H](C)CO)C[C@@H]1C | 0.4 | -0.1 | 15.8 | 35.4*
COc1ccc(NC(=O)Nc2cccc3c2O[C@@H](CN(C)C(=O)NC2CCCCC2)[C@H](C)CN([C@@H](C)CO)C3=O)cc1 | -1.2 | 2.0 | -37.6 | -0.5
O=C(C[C@@H]1CC[C@@H]2[C@H](COC[C@@H](O)CN2C(=O)c2cccnc2)O1)NCc1ccc(-c2ccccc2)cc1 | 0.1 | ? | -66.6 | -6.0
O=C(CNC(=O)c1ccc(Cl)cc1Cl)OCc1cn2cc(Br)ccc2n1 | 0.0 | -0.3 | 74.3* | -6.7
C[C@@H]1CN([C@H](C)CO)C(=O)c2cc(NC(=O)Nc3ccc(F)cc3)ccc2O[C@@H](C)CCCCO[C@H]1CN(C)C(=O)NC1CCCCC1 | -0.1 | . | -1.8 | 20.8*
C[C@@H]1CN([C@H](C)CO)C(=O)Cc2cc(N(C)C)ccc2O[C@H]1CN(C)Cc1ccc(C(F)(F)F)cc1 | -0.7 | -8.1 | 2.3 | -7.9
O=C(OCc1ccccc1)c1ccc(NCc2cc(O)ccc2O)cc1 | 0.0 | -1.3 | -1.7 | -4.2
CC(=O)c1ccc(OCCCC(=O)Nc2cc(Cl)ccc2-n2cncn2)cc1 | 0.0 | -0.8 | -2.8 | 55.6*
CCN1C/C(=C\c2cccc([N+](=O)[O-])c2)C(=O)/C(=C/c2cccc([N+](=O)[O-])c2)C1 | 3.8 | . | 1.1 | 33.2*
COc1ccc(S(=O)(=O)N(C)C[C@H]2Oc3c(NC(=O)c4nc5ccccc5s4)cccc3C(=O)N([C@@H](C)CO)C[C@@H]2C)cc1 | 0.0 | 1.9 | 3.6 | -12.9
COCCNC(=S)NN=C1CCCCCC1 | -0.1 | 1.5 | 14.0 | 6.7
CCOC(=O)N1CCN(C(=O)CCS(=O)(=O)c2cc3c(cc2Cl)NC(=O)CO3)CC1 | 0.5 | -0.2 | -1.0 | 23.9*
COc1ccc2c3c(n(C)c2c1)[C@H](CO)N(C(=O)CN1CCOCC1)CC31CN(Cc2ccncc2)C1 | 0.4 | -0.2 | 0.6 | 36.6*
COc1ccc(S(=O)(=O)Nc2cccc3c2O[C@H](CN(C)C(=O)Nc2c(C)noc2C)[C@H](C)CN([C@H](C)CO)C3=O)cc1 | -0.1 | 96.0* | -0.3 | -0.6
CCC(=O)NCCCc1nc(-c2ccccc2)no1 | 0.4 | -0.1 | -3.9 | 14.5
Cc1ccc2nc(-c3cccc(SC4CCCCC4)c3)c(NC3CCCCC3)n2c1 | 0.1 | 0.3 | -11.9 | 18.0
